Structures can show the parent of a compound that is named as a salt. Calls of active or inactive are those of the source. No cut-off for these calls is given here.
Columns and labels:
[1] = Cytotoxicity against human MGC803 cells after 72 hrs by MTT assay; format: functional, cell-based; conditions: MGC-803, 72 h
K562 = test: Cytotoxicity against human K562 cells after 72 hrs by MTT assay; format: functional, cell-based; conditions: K562, 72 h
[2] = Chemical stability of the compound in deuterated DMSO by NMR spectroscopic analysis; format: physicochemical
[3] = Cytotoxicity against human HL60 cells after 72 hrs by MTT assay; format: functional, cell-based; conditions: HL-60, 72 h
NCI-H1975 = test: Cytotoxicity against human NCI-H1975 cells after 72 hrs by MTT assay; format: functional, cell-based; conditions: NCI-H1975, 72 h
[4] = Cytotoxicity against human HO8910 cells after 72 hrs by MTT assay; format: functional, cell-based; conditions: HO-8910, 72 h
[5] = target: T1, DNA topoisomerase 1 (Homo sapiens) (UniProt P11387); test: Inhibition of topoisomerase 1 (unknown origin) assessed as decrease in PBR322 DNA relaxation at 5 to 40 uM after 30 mins by ethidium bromide staining-based agarose gel electrophoresis
T1 sequence (whole entry): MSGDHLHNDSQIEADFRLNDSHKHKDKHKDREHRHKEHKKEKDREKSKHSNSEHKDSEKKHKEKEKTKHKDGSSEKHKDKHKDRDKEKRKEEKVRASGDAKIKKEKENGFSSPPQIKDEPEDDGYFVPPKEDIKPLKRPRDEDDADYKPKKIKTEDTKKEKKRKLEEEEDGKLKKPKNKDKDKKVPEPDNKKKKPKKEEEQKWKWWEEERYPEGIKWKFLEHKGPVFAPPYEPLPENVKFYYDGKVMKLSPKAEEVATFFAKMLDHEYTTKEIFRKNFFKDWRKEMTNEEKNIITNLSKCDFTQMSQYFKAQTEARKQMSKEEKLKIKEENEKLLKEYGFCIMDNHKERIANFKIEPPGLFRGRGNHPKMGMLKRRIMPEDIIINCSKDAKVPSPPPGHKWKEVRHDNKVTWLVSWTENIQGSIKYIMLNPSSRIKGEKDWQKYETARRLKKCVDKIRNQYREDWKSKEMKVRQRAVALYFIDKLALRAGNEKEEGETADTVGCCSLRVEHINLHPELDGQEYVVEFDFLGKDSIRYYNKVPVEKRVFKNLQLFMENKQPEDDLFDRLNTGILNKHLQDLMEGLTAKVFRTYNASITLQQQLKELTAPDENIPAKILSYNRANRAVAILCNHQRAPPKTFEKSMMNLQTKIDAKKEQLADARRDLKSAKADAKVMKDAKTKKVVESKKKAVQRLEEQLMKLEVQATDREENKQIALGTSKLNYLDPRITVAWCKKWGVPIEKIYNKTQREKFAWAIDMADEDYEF
In short: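 Supercoiled pBR322 plasmid DNA served as substrate. Samples were resolved on 1% agarose gels and stained with ethidium bromide. Supercoiled and relaxed DNA bands were marked on the gel.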

[6] = Cytotoxicity against human HCT116 cells after 72 hrs by MTT assay; format: functional, cell-based; conditions: HCT-116, 72 h
A549 = test: Cytotoxicity against human A549 cells after 72 hrs by MTT assay; format: functional, cell-based; conditions: A549, 72 h

SMILES | Stability [2] | inhibition [5] | IC50 [1] [µM] | IC50 (K562) [µM] | IC50 [3] [µM] | IC50 (NCI-H1975) [µM] | IC50 [4] [µM] | IC50 [6] [µM] | IC50 (A549) [µM]
COC(=O)C[C@H](C)[C@@H](O)[C@]1(C(=O)OC)CC(=O)c2c(ccc(-c3ccc(O)c4c3O[C@]3(C(=O)OC)C(=C(O)C[C@H](C)[C@H]3O)C4=O)c2O)O1 | Unstable | Active | 2.2 | 11.1 | 1.6 | 2.7 | 2 | – | –
COc1cccc2c1C(=O)c1c(O)c3c(c(O)c1C2=O)C[C@@](O)(C(=O)CO)C[C@@H]3O[C@H]1C[C@H](N)[C@H](O)[C@H](C)O1 [DOXORUBICIN HYDROCHLORIDE] | – | – | 0.2 | – | – | 0.8 | – | 0.2 | –
COC(=O)[C@@]12Oc3ccc(-c4ccc5c(c4O)C(=O)C[C@@](C(=O)OC)([C@@H]4OC(=O)C[C@@H]4C)O5)c(O)c3C(=O)C1=C(O)C[C@H](C)[C@H]2O | Unstable | – | 9.8 | 9.1 | 3.1 | > 50 | 13.9 | 6.1 | 12.7
COC(=O)C[C@H](C)[C@@H](O)[C@]1(C(=O)OC)CC(=O)c2c(ccc(-c3ccc4c(c3O)C(=O)C3=C(O)C[C@H](C)[C@@H](O)[C@]3(C(=O)OC)O4)c2O)O1 | Unstable | – | – | 6.7 | 2.7 | – | 20.8 | 0.7 | 10.6
COC(=O)[C@@]12Oc3ccc(-c4ccc5c(c4O)C(=O)C4=C(O)C[C@H](C)[C@@H](O)[C@]4(C(=O)OC)O5)c(O)c3C(=O)C1=C(O)C[C@H](C)[C@H]2O | – | – | 1.5 | 2 | 1 | – | 1.5 | 0.9 | 2.1

Now from value to compound, other results behind:

Stability [2] | inhibition [5] | SMILES | IC50 [1] [µM] | IC50 (K562) [µM] | IC50 [3] [µM] | IC50 (NCI-H1975) [µM] | IC50 [4] [µM] | IC50 [6] [µM] | IC50 (A549) [µM]
Unstable | – | COC(=O)[C@@]12Oc3ccc(-c4ccc(O)c5c4O[C@](C(=O)OC)([C@@H]4OC(=O)C[C@@H]4C)CC5=O)c(O)c3C(=O)C1=C(O)C[C@H](C)[C@H]2O | – | 18.2 | 7.8 | 25.6 | > 50 | > 50 | > 50
Unstable | – | COC(=O)[C@@]12Oc3c(-c4ccc(O)c5c4O[C@](C(=O)OC)([C@@H]4OC(=O)C[C@@H]4C)CC5=O)ccc(O)c3C(=O)C1=C(O)C[C@H](C)[C@H]2O | 21.6 | – | 9.9 | > 50 | > 50 | – | > 50
Unstable | – | COC(=O)[C@@]12Oc3c(-c4ccc5c(c4O)C(=O)C[C@@](C(=O)OC)([C@@H]4OC(=O)C[C@@H]4C)O5)ccc(O)c3C(=O)C1=C(O)C[C@H](C)[C@H]2O | > 50 | 7.1 | 2.6 | 11.2 | 10.1 | – | > 50
